Data from ChEMBL document CHEMBL4513216, “Probing the Open Global Health Chemical Diversity Library for Multistage-Active Starting Points for Next-Generation Antimalarials” (ACS Infect Dis, 2020).

Experiment: Toxicity liver stage against HepG2, at 10uM
Type: cell-based
Design: test concentration 10 uM, cell line HepG2-A16-CD81EGFP
Conditions: human, HepG2-A16-CD81EGFP cells; read-out: INHIBITION
Procedure, shortened: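 Uninfected HepG2-A16-CD81EGFP cells, 3 × 10^3 per well, 1536-well, plated on prespotted compound at 10 μM final, parasite-free screening media added to match infected plates; puromycin 10 μM positive, DMSO 0.5% negative; run in parallel with 48 h PbLuc assay at 37 °C, 5% CO2; viability by CellTiter-Glo luminescence, normalized to controls.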

Structure (SMILES) | cytotoxicity at 10 µM [%]
CC(C)Nc1nc(C(=O)Nc2ccccn2)cs1 | 5.15
Cn1cccc1CN(C(=O)CC(CC(=O)O)c1cccs1)C1CC1 (stereo unspecified) | 2.27
Cc1ccccc1C(=O)N1CC(C(=O)NCC2CC2)C2(CCOCC2)C1 (stereo unspecified) | 3.54
CC1(C)CC(=O)c2cnc3nc(N4CCOCC4)nc(O)c3c2C1 | 1.21
O=C(CSC1CCc2ccccc2NC1=O)NC1CC1 (stereo unspecified) | 6.58
Cn1cc(C[C@H]2[C@@H](O)CCN2C(=O)C2CC=CC2)cn1 | 5.6
NC(=O)c1c(-c2ccc(Cl)cc2Cl)csc1NC(=O)CCCC(=O)O | 5.97
c1ccc(CO[C@H]2CN(c3ncccn3)C[C@@]23CCCO3)cc1 | -6.11
CNC(=O)C1CN(c2cc(C)ncn2)CCN1Cc1ccccc1 (stereo unspecified) | 10
COc1ccc(F)cc1C(=O)N(C)[C@@H]1CC[C@@H](O)[C@@H]1O | 7.81
Cc1cccc(C2CCN(S(=O)(=O)c3cn(C)cn3)CC2)n1 | -20.2
COc1ccccc1[S+]([O-])CC(=O)NCc1cc(F)cc(F)c1 (stereo unspecified) | 24.3
COCCNC(=O)NCc1ccc(-n2ccc(C(F)(F)F)n2)cc1 | -7.29
CC(C)Sc1ccc(N2CCN(Cc3ccccn3)CC2)nn1 | 2.11
CCCN1CCCN(C(=O)Nc2ccc3c(c2)OCO3)CC1 | -4.92
COC(=O)N1CCN(Cc2csc(-c3ncccn3)n2)CC1 | -7.53
CC(C)c1cnc(CN(C)C2CCN(CCc3ccccn3)C2)o1 (stereo unspecified) | 2.37
CN(C)c1nccc(CNS(=O)(=O)c2cc(Cl)cc(Cl)c2)n1 | -138
CCc1cnc(CN2C(=O)CC3(CCSC3)C2=O)o1 (stereo unspecified) | -9.36
Cc1cccc(C(=O)Nc2c(C(N)=O)n[nH]c2C)c1C | -1.49
COCc1noc(CCC(=O)c2ccc3c(c2)OCCO3)n1 | 0.923
COc1ccc(C)cc1NC(=O)CNc1ccn(CC(N)=O)n1 | -8.28
CS(=O)(=O)NCC(=O)NC(Cc1ccccc1)C1CCCC1 (stereo unspecified) | 0.69

Structure (SMILES) | cytotoxicity at 10 µM [%]
Cc1cc(N2CCC(NC(=O)CCc3cnn(C)c3)CC2)nc(C)n1 | -2.01
CC1CCN(C(=O)CSCc2nc(C3CC3)no2)CC1 | 1.26
CC(C)c1nsc(NC2CCOC3(CCCC3)C2)n1 (stereo unspecified) | 8.83
Cc1cc(F)c(S(=O)(=O)N(C)CCn2cccn2)cc1F | 0.532
Cc1noc(C)c1C[S+]([O-])Cc1cn2cccc(C)c2n1 (stereo unspecified) | 2.14
NCC(c1ccccc1)N1CCc2sccc2C1 (stereo unspecified) | 1.88
Cc1cccc2c1nc(COCC(=O)O)n2-c1cnc(N)cn1 | 0.238
COCCCC1CCCCN1S(=O)(=O)c1cccc(C#N)c1 (stereo unspecified) | -133
CC(C)(CN1CCC2(CCCNC2)C1)N1CCOCC1 (stereo unspecified) | -141
NC(=O)c1ccc(N2CCN(Cc3cccc4nsnc34)CC2)nc1 | 34.1
Cc1c(NC(=O)NC2CCOCC2)cccc1C(=O)N1CCCC1 | 12
CCCC1(CO)CCCN(C(=O)CNC(N)=O)C1 (stereo unspecified) | 0.83
O=C1NCCN(Cc2ccccc2)C1CC(=O)N1CCc2n[nH]cc2C1 (stereo unspecified) | -6.73
COc1cccc(-c2n[nH]cc2C(=O)NC(C)c2nc(C(C)C)no2)c1 (stereo unspecified) | -2.75
CCc1c(C)nn(CCNC(=O)C2CCCN(C(=O)N(C)C)C2)c1C (stereo unspecified) | -4.42
c1ccc(-c2nnc(CN3CCCC3Cn3cncn3)o2)cc1 (stereo unspecified) | -7.42
COc1ccc(CCN(C)C2CCCN(Cc3noc(C)n3)C2)cc1 (stereo unspecified) | -4.59
CCNc1cc2c(nn1)CCN(C(=O)Cc1ccc(C)nc1)C2 | -3.63
O=C(Nc1ccncc1)N(CCO)Cc1ccsc1 | -3.98
Cc1cc(C(=O)N2CCCC(n3cncn3)C2)c(C)n1CC1CC1 (stereo unspecified) | 2.37
CCn1cnnc1C1CCN(C(=O)COc2ccccc2OC)CC1 | -4.41
O=C1[C@H]2CN(Cc3nccs3)C[C@H]2CN1c1cncnc1 | -81.9
Cc1cccc(CN2CC[C@@H]3[C@@H]2CCN3C(=O)c2cc(C)on2)n1 | -0.762
